From PubChem BioAssay come the findings set out here.

The term viability denotes a read-out of living cells in per cent, often relative to untreated cells. The term inhibition denotes the change of the read-out against control, counted positive when it falls.

Activity calls are given as the source filed them.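 Rule for the calls, unless noted: active = viability at or under a set limit in both replicates, limit being median viability minus 3 SD (cut at about 48% in these data, passing the limit was not always enough); inconclusive = at or under the limit in just one replicate; inactive = at or above the limit in both replicates.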

Test [1] is described as follows: Her2 expression decrease, cell viability multiplex – SKBR3 breast tumor cells, AlphaScreen, ATP viability, primary screen (AID 461;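 active = Her2 level under about 52% in both replicate screens, with viability over 70% of control, limit read from the data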;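 for Her2 level: lower value means less Her2 protein in the cells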;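 for viability: percent of carrier control wells set as 100% viability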). As to conditions: SKBR3 Her2 protein level, 18-24 h, measured here: SKBR3 viability, ATP luminescence, at 10 µM.
Test [2] deals with Receptor tyrosine-protein kinase erbB-2 (Homo sapiens) (UniProt P04626). The test is described as above. The following applies: 18-24 h, at 10 µM, stronger effect = lower value.
Test [3] can be described thus: reduced viability of SK-BR-3 breast cancer cells – cell-based, 24 h, human, pilot screen (AID 572;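 active = viability at or below 10% of carrier control in both of two separate runs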;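 note: compound exposure lasted between 18 and 24 h rather than exactly 24 h; 100% = carrier-treated control wells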). The following applies: SK-BR-3 viability, CellTiter-Glo luminescence, at 10 µM, stronger effect = lower value.
Test [4] in a line: HUVEC growth inhibition – cell-based, human, primary screen (AID 575;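 active = viability at or below 30% in both replicate assays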;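 note: 100% = median of untreated cell wells with 0.1% DMSO on each plate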). As to conditions: HUVEC proliferation, CellTiter-Glo luminescence, 72 h; at 10 µM; stronger effect = lower value. The method in brief: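 System: primary human umbilical vein endothelial cells; Quantity: 1250 endothelial cells in each well; Buffer or medium: supplemented EBM, 2% fetal bovine serum; Doses: one dose, 10 µM final, 0.1% DMSO; Incubation: 72 h compound incubation; Technique: ATP-based CellTiter-Glo luminescent read; Evaluation: percent of median DMSO-control luminescence; Controls: vehicle and MePR control wells.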
In general terms: Cellular ATP, detected with luciferase, serves as a proxy for viable cell number.

Test [5] in a line: H69AR cell proliferation blockers – human, duplicate replicates, primary screen (AID 580).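 Note: 100% = mean luminescence of untreated wells and 0% = no signal.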 As to conditions: H69AR lung tumor cells viability, ATP luminescence, 72 h; at 10 µM; stronger effect = lower value.
Test [6] in a line: MRP1 drug-resistance reversers in H69AR cells – cell-based, doxorubicin co-treatment, pilot screen (AID 601;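 active = viability loss from added drug above about 55%, and viability with drug at most 40%, in both replicates, limit read from the data, passing the limit was not always enough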). The following applies: CellTiter-Glo, 72 h, at 10 µM; for differential viability (reversal): stronger effect = higher value.
Test [7] is described as follows: yeast transport mutant growth inhibition pilot in 384-well plates, post-Golgi transport modulator project (AID 636; in the data active = inhibition above about 31%). As to conditions: absorbance 615 nm, about 18 h, stronger effect = higher value.
A short description of test [8]: growth suppression of yeast trafficking mutant, preliminary HTS, modulators of trafficking downstream of Golgi apparatus project, 1536-format plate, OD 615 nm (AID 637; in the data active = inhibition above about 30%). The following applies: yeast transport mutant growth, absorbance 615 nm, 18 h; stronger effect = higher value.
Setting [9] is: H69AR cells + 2 uM doxorubicin, measured here: viability with 2 uM doxorubicin, stronger effect = lower value.
Setting [10] is: H69AR cells, compound alone cytotoxicity.

Sequence of Receptor tyrosine-protein kinase erbB-2 (Homo sapiens) (P04626 whole entry, looked up): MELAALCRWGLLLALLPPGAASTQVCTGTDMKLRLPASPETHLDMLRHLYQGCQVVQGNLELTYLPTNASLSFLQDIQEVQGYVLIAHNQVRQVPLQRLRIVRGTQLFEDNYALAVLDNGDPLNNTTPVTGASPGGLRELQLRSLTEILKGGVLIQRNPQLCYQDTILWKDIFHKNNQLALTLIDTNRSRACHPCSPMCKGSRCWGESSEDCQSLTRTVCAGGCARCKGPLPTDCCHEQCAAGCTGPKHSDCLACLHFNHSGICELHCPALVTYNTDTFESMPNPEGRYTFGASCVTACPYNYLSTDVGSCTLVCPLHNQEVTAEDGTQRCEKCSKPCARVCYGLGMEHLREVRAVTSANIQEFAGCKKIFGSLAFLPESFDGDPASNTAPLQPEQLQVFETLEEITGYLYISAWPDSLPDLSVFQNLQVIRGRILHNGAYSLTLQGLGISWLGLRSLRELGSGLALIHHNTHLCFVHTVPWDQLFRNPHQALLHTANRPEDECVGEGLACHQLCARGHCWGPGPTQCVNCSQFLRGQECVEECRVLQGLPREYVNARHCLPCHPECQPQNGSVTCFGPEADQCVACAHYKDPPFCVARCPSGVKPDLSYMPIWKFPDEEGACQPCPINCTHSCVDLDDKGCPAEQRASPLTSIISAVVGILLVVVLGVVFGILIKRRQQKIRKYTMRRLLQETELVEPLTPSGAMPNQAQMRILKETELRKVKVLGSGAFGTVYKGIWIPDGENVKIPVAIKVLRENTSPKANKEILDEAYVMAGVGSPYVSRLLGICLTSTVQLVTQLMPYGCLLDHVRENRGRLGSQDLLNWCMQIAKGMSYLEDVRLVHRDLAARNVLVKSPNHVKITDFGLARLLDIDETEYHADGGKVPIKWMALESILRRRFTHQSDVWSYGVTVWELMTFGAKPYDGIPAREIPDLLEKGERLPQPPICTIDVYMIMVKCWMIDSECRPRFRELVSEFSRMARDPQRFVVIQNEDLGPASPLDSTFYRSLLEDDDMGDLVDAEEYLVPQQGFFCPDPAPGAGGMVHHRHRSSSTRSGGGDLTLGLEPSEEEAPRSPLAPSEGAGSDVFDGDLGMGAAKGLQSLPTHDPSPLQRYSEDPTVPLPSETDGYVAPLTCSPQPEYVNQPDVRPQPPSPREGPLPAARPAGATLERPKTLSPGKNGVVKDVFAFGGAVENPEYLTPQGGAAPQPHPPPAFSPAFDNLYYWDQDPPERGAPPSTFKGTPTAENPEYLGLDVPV

In the case of `Cc1nc2sc(C(c3ccc(Br)cc3)N3CC(C)OC(C)C3)c(O)n2n1` (stereo not given), the viability in test [1] is 80%; in test [3], 80% (inactive); in test [4], 109% (inactive); in test [5], 105% (inactive); in test [6] (setting [9]), 90.2%; in test [6] (setting [10]), 105%. The Her2 level in test [2] was 112% (inactive). Further, the differential viability (reversal) in test [6] (H69AR cells + 2 uM doxorubicin) was 15.2% (inactive). The inhibition is -2.21% (inactive) in test [7] and -3.44% (inactive) in test [8].

Consider `O=C(NC12CC3CC(CC(C3)C1)C2)C1CCCN1C(=O)NC1CCCCC1` (stereo not given), for which the viability in test [1] was 102%; in test [3], 102% (inactive); in test [4], 108% (inactive); in test [5] it was 92.6% (inactive); in test [6] (setting [9]), 76.2%; in test [6] (setting [10]) it was 92.6%. In addition, the Her2 level in test [2] was 113% (inactive). Besides, the differential viability (reversal) in test [6] (H69AR cells + 2 uM doxorubicin) is 16.5% (inactive). For the same compound, the inhibition was -6.62% (inactive) in test [7] and 1.5% (inactive) in test [8].

Regarding `Cc1nn(-c2ccc(F)cc2)c2sc(C(=O)O)cc12`, the viability in test [1] was 99%; in test [3], 99% (inactive); in test [4], 72.9% (inactive); in test [5] it was 89.8% (inactive); in test [6] (setting [9]) it was 84.3%; in test [6] (setting [10]) it was 89.8%. In addition, the Her2 level in test [2] is 103% (inactive). In addition, the differential viability (reversal) in test [6] (H69AR cells + 2 uM doxorubicin) was 5.49% (inactive). In addition, the inhibition in test [7] is 0% (inactive); in test [8] it was 1.64% (inactive).

Take `COc1ccc2c(c1)n([O-])c1c([n+]2=O)CCC1`: the viability was 110% in test [1]; 110% (inactive) in test [3]; 109% (inactive) in test [4]; 100% (inactive) in test [5]; 106% in test [6] (setting [9]); 100% in test [6] (setting [10]). The Her2 level in test [2] is 91.5% (inactive). In addition, the differential viability (reversal) in test [6] (H69AR cells + 2 uM doxorubicin) was -6% (inactive). For the same compound, the inhibition in test [7] is -1.18% (inactive); in test [8], -4.55% (inactive).

For `Cn1c(=O)oc2cc(S(=O)(=O)N3CCC(C(=O)Nc4ccc(OC(F)(F)F)cc4)CC3)ccc21`, the viability in test [1] was 137%; in test [3], 137% (inactive); in test [4], 91.4% (inactive); in test [5], 33% (active); in test [6] (setting [9]), 37.5%; in test [6] (setting [10]), 33%. The Her2 level in test [2] is 98.5% (inactive). Further, the differential viability (reversal) in test [6] (H69AR cells + 2 uM doxorubicin) is -4.57% (inactive). For the same compound, the inhibition is -5.92% (inactive) in test [7] and 0.18% (inactive) in test [8].

Take `CCOc1ccc(NCCC(=O)c2ccc3c(c2)OCO3)cc1`: the viability in test [1] was 90%; in test [3], 90% (inactive); in test [4] it was 75.7% (inactive); in test [5], 66.1% (inactive); in test [6] (setting [9]) it was 79.6%; in test [6] (setting [10]), 66.1%. The Her2 level in test [2] was 84.5% (inactive). Also, the differential viability (reversal) in test [6] (H69AR cells + 2 uM doxorubicin) was -13.5% (inactive). In addition, the inhibition was -6.71% (inactive) in test [7] and -5.5% (inactive) in test [8].

Regarding `O=C(Nc1ccc2c(c1)OCO2)c1cncc(Br)c1`, the viability in test [1] is 108%; in test [3], 108% (inactive); in test [4], 82% (inactive); in test [5], 92.6% (inactive); in test [6] (setting [9]), 90.5%; in test [6] (setting [10]) it was 92.6%. Further, in test [2], the Her2 level is 77% (inactive). In addition, in test [6] (H69AR cells + 2 uM doxorubicin), the differential viability (reversal) is 2.14% (inactive). Besides, the inhibition in test [7] was -4.27% (inactive); in test [8] it was 5.25% (inactive).

Consider `COc1ccccc1CC1(C)NC(=O)N(CC(=O)Nc2cc(C)on2)C1=O` (stereo not given), for which the viability in test [1] was 106%; in test [3], 106% (inactive); in test [4], 106% (inactive); in test [5] it was 92.7% (inactive); in test [6] (setting [9]), 83.6%; in test [6] (setting [10]), 92.7%. For the same compound, the Her2 level in test [2] was 86% (inactive). In test [6] (H69AR cells + 2 uM doxorubicin), the differential viability (reversal) is 9.12% (inactive). In addition, the inhibition is -5.81% (inactive) in test [7] and 4.13% (inactive) in test [8].

For `COc1ccc(NC2c3ncccc3C(=O)N2Cc2ccccc2)c(OC)c1` (stereo not given), the viability is 101% in test [1]; 101% (inactive) in test [3]; 93.8% (inactive) in test [4]; 95.8% (inactive) in test [5]; 91.5% in test [6] (setting [9]); 95.8% in test [6] (setting [10]). Further, the Her2 level in test [2] is 85.5% (inactive). The differential viability (reversal) in test [6] (H69AR cells + 2 uM doxorubicin) was 4.3% (inactive). In addition, the inhibition was -1.56% (inactive) in test [7] and 1.75% (inactive) in test [8].

Turning to `Cn1c(=O)c2c(nc(SCc3nn[nH]n3)n2Cc2ccccc2F)n(C)c1=O`, the viability in test [1] is 97.5%; in test [3], 97.5% (inactive); in test [4] it was 94.4% (inactive); in test [5] it was 90.9% (inactive); in test [6] (setting [9]) it was 93.7%; in test [6] (setting [10]), 90.9%. Moreover, the Her2 level in test [2] was 97% (inactive). Further, the differential viability (reversal) in test [6] (H69AR cells + 2 uM doxorubicin) was -2.83% (inactive). Moreover, the results for the inhibition in test [7] and in test [8] were -0.13% (inactive) and 1.27% (inactive), respectively.

In the case of `O=C(NCCCN1CCOCC1)C1CC(=O)N(CCc2ccccc2)C1` (stereo not given), the viability in test [1] is 104%; in test [3], 104% (inactive); in test [4] it was 84.1% (inactive); in test [5], 94.8% (inactive); in test [6] (setting [9]) it was 86.9%; in test [6] (setting [10]) it was 94.8%. For the same compound, the Her2 level in test [2] was 89% (inactive). In addition, the differential viability (reversal) in test [6] (H69AR cells + 2 uM doxorubicin) was 7.94% (inactive). In addition, the values for the inhibition in test [7] and in test [8] were -3.68% (inactive) and -1.29% (inactive), respectively.

As to `O=C(c1cc2n(n1)C(C(F)(F)F)CC(c1ccc(Cl)cc1)N2)N1CCCC1` (stereo not given), the viability in test [1] is 86.5%; in test [3], 86.5% (inactive); in test [4], 82.1% (inactive); in test [5] it was 90.9% (inactive); in test [6] (setting [9]) it was 91.3%; in test [6] (setting [10]) it was 90.9%. The Her2 level in test [2] is 68% (inactive). In addition, the differential viability (reversal) in test [6] (H69AR cells + 2 uM doxorubicin) was -0.385% (inactive). The inhibition was -6.84% (inactive) in test [7] and 3.17% (inactive) in test [8].

Turning to `O=C(Cn1c(=O)[nH]n(-c2ccccc2)c1=O)N1CCCc2ccccc21`, the viability in test [1] was 116%; in test [3] it was 116% (inactive); in test [4], 82.1% (inactive); in test [5], 93.7% (inactive); in test [6] (setting [9]), 85%; in test [6] (setting [10]), 93.7%. The Her2 level in test [2] was 96% (inactive). The differential viability (reversal) in test [6] (H69AR cells + 2 uM doxorubicin) was 8.74% (inactive). Moreover, the figures for the inhibition in test [7] and in test [8] were -5.73% (inactive) and -4.92% (inactive), respectively.

In the case of `CC(C)C(OC(=O)c1ccco1)C(=O)NCc1ccccc1` (stereo not given), the viability in test [1] is 91.5%; in test [3], 91.5% (inactive); in test [4], 92.5% (inactive); in test [5] it was 99.1% (inactive); in test [6] (setting [9]), 90.4%; in test [6] (setting [10]), 99.1%. Moreover, the Her2 level in test [2] is 97% (inactive). Besides, the differential viability (reversal) in test [6] (H69AR cells + 2 uM doxorubicin) was 8.63% (inactive). Also, the inhibition in test [7] is 0% (inactive); in test [8] it was -4.6% (inactive).

On to `CC1Cc2ccccc2N1C(=O)CSc1nnc2n1C(C)(C)Cc1ccccc1-2` (stereo not given), for which the viability in test [1] is 79%; in test [3], 79% (inactive); in test [4], 71.8% (inactive); in test [5] it was 82.4% (inactive); in test [6] (setting [9]), 90.4%; in test [6] (setting [10]), 82.4%. Moreover, in test [2], the Her2 level was 105% (inactive). Moreover, the differential viability (reversal) in test [6] (H69AR cells + 2 uM doxorubicin) was -7.96% (inactive). Further, the inhibition is -6.4% (inactive) in test [7] and -7.3% (inactive) in test [8].

In the case of `CCN1CCN(C(=O)c2ccc3c(=O)n(CCC4=CCCCC4)c(=O)[nH]c3c2)CC1`, the viability in test [1] was 91%; in test [3], 91% (inactive); in test [4], 78.1% (inactive); in test [5] it was 84.7% (inactive); in test [6] (setting [9]), 67.9%; in test [6] (setting [10]), 84.7%. In addition, in test [2], the Her2 level was 114% (inactive). Moreover, the differential viability (reversal) in test [6] (H69AR cells + 2 uM doxorubicin) was 16.7% (inactive). For the same compound, the inhibition in test [7] was -8.29% (inactive); in test [8] it was -0.55% (inactive).
